ChEMBL document CHEMBL1137781, “Synthesis and preclinical evaluation of novel PET probes for P-glycoprotein function and expression” (J Med Chem, 2009)

Legend:
[1] = system: Muscle tissue; test: Biodistribution in Wistar rat muscle at 11+/-2 MBq, iv after 80 mins; assay type: ADME, organism-based; settings: in vivo
Method in brief: (§1)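 Male Wistar rats (12 h light/dark, chow ad libitum) were fitted with a femoral arterial cannula under isoflurane. They were pretreated via tail vein with saline, cyclosporin A (50 mg/kg), or nonradioactive tracer compound (15 mg/kg; 10 mg/mL in saline with 35% ethanol). The 11C tracer was then given via penile vein, followed by 76 min microPET. Animals were then terminated; excised tissues were weighed and gamma-counted with decay correction. Values are SUVs (tissue MBq/g × body weight g / injected MBq).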

[2] = system: Duodenum; test: Biodistribution in Wistar rat duodenum at 11+/-2 MBq, iv after 80 mins; assay type: ADME, organism-based; settings: in vivo; method in brief: as §1
[3] = Biodistribution in Wistar rat fat at 11+/-2 MBq, iv after 80 mins; assay type: ADME, organism-based, Adipose tissue; settings: in vivo; method in brief: as §1
[4] = Biodistribution in 15 mg/kg unlabeled 6,7-dimethoxy-2-(3-(5-methoxy-3,4-dihydronaphthalen-1(2H)-ylidene)propyl)-1,2,3,4-tetrahydroisoquinoline pretreated Wistar rat cingulate cortex at 13+/-2 MBq, iv after 80 mins; assay type: ADME, organism-based; parameters: dose 15 mg/kg, route intravenous; settings: in vivo
Method in brief: (§2)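 Male Wistar rats given saline or unlabeled compound via tail vein: 15 mg/kg, dissolved at 10 mg/mL in saline with 35% ethanol. [11C] tracer (8-15 MBq) then given via penile vein. After microPET scanning the anesthetized rats were killed. Tissues were excised and weighed, and blood was spun for plasma and cell fraction. γ counting with decay correction. Results as SUV (tissue MBq/g × body weight/injected dose).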

[5] = Biodistribution in 15 mg/kg unlabeled 6,7-dimethoxy-2-(3-(5-methoxy-3,4-dihydronaphthalen-1(2H)-ylidene)propyl)-1,2,3,4-tetrahydroisoquinoline pretreated Wistar rat parietal/temporal/occipital cortex at 13+/-2 MBq, iv after 80 mins; assay type: ADME, organism-based; parameters: dose 15 mg/kg, route intravenous; settings: in vivo; method in brief: as §2
[6] = system: Heart; test: Biodistribution in 15 mg/kg unlabeled 6,7-dimethoxy-2-(3-(5-methoxy-3,4-dihydronaphthalen-1(2H)-ylidene)propyl)-1,2,3,4-tetrahydroisoquinoline pretreated Wistar rat heart at 13+/-2 MBq, iv after 80 mins; assay type: ADME, organism-based; parameters: dose 15 mg/kg, route intravenous; settings: in vivo; method in brief: as §2
[7] = system: Kidney; test: Biodistribution in Wistar rat kidney at 11+/-2 MBq, iv after 80 mins; assay type: ADME, organism-based; settings: in vivo; method in brief: as §1
[8] = Biodistribution in Wistar rat bulbus olfactorius at 11+/-2 MBq, iv after 80 mins; assay type: ADME, organism-based, Olfactory bulb; settings: in vivo
[9] = system: Plasma; test: Biodistribution in Wistar rat plasma at 11+/-2 MBq, iv after 60 mins; assay type: ADME, organism-based; settings: in vivo, 1 h
Method in brief: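 Male Wistar rats under isoflurane with a femoral arterial cannula; saline pretreatment via tail vein. Carbon-11 tracer (8–15 MBq, diluted in saline) injected into the penile vein during microPET. 14 arterial samples were drawn from 15 s to 60 min, plasma was separated by centrifugation, and radioactivity was gamma-counted. Results are given as SUV (tissue MBq/g × body weight/injected dose).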

[10] = Biodistribution in 15 mg/kg unlabeled 6,7-dimethoxy-2-(3-(5-methoxy-3,4-dihydronaphthalen-1(2H)-ylidene)propyl)-1,2,3,4-tetrahydroisoquinoline pretreated Wistar rat bulbus olfactorius at 13+/-2 MBq, iv after 80 mins; assay type: ADME, organism-based, Olfactory bulb; parameters: dose 15 mg/kg, route intravenous; settings: in vivo; method in brief: as §2
[11] = Biodistribution in Wistar rat parietal/temporal/occipital cortex at 11+/-2 MBq, iv after 80 mins; assay type: ADME, organism-based; settings: in vivo; method in brief: as §1
[12] = system: Plasma; test: Biodistribution in 15 mg/kg unlabeled 6,7-dimethoxy-2-(3-(5-methoxy-3,4-dihydronaphthalen-1(2H)-ylidene)propyl)-1,2,3,4-tetrahydroisoquinoline pretreated Wistar rat plasma at 13+/-2 MBq, iv after 80 mins; assay type: ADME, organism-based; parameters: dose 15 mg/kg, route intravenous; settings: in vivo; method in brief: as §2
[13] = system: Pancreas; test: Biodistribution in Wistar rat pancreas at 11+/-2 MBq, iv after 80 mins; assay type: ADME, organism-based; settings: in vivo; method in brief: as §1
[14] = Biodistribution in 15 mg/kg unlabeled 6,7-dimethoxy-2-(3-(5-methoxy-3,4-dihydronaphthalen-1(2H)-ylidene)propyl)-1,2,3,4-tetrahydroisoquinoline pretreated Wistar rat frontal cortex at 13+/-2 MBq, iv after 80 mins; assay type: ADME, organism-based; parameters: dose 15 mg/kg, route intravenous; settings: in vivo; method in brief: as §2
[15] = Biodistribution in 15 mg/kg unlabeled 6,7-dimethoxy-2-(3-(5-methoxy-3,4-dihydronaphthalen-1(2H)-ylidene)propyl)-1,2,3,4-tetrahydroisoquinoline pretreated Wistar rat fat at 13+/-2 MBq, iv after 80 mins; assay type: ADME, organism-based, Adipose tissue; parameters: dose 15 mg/kg, route intravenous; settings: in vivo; method in brief: as §2
[16] = system: Bone; test: Biodistribution in 15 mg/kg unlabeled 6,7-dimethoxy-2-(3-(5-methoxy-3,4-dihydronaphthalen-1(2H)-ylidene)propyl)-1,2,3,4-tetrahydroisoquinoline pretreated Wistar rat bone at 13+/-2 MBq, iv after 80 mins; assay type: ADME, organism-based, Bone element; parameters: dose 15 mg/kg, route intravenous; settings: in vivo; method in brief: as §2
[17] = system: Cerebellum; test: Biodistribution in Wistar rat cerebellum at 11+/-2 MBq, iv after 80 mins; assay type: ADME, organism-based; settings: in vivo
[18] = system: Pons; test: Biodistribution in 15 mg/kg unlabeled 6,7-dimethoxy-2-(3-(5-methoxy-3,4-dihydronaphthalen-1(2H)-ylidene)propyl)-1,2,3,4-tetrahydroisoquinoline pretreated Wistar rat pons at 13+/-2 MBq, iv after 80 mins; assay type: ADME, organism-based; parameters: dose 15 mg/kg, route intravenous; settings: in vivo; method in brief: as §2
[19] = system: Brain; test: Biodistribution in 15 mg/kg unlabeled 6,7-dimethoxy-2-(3-(5-methoxy-3,4-dihydronaphthalen-1(2H)-ylidene)propyl)-1,2,3,4-tetrahydroisoquinoline pretreated Wistar rat brain at 13+/-2 MBq, iv after 56 mins; assay type: ADME, organism-based; parameters: dose 15 mg/kg, route intravenous; settings: in vivo
Method in brief: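 Male Wistar rats given saline or unlabeled compound (15 mg/kg, 10 mg/mL in saline with 35% ethanol) via tail vein. [11C] tracer then given via penile vein. Dynamic microPET under anesthesia, with a 3D ROI drawn over the whole brain. SUV taken from the time-activity curve (frames 4×60 s, 3×120 s, 4×300 s, 3×600 s), assuming a density of 1 g/mL. Mean ± SEM.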

[20] = Biodistribution in Wistar rat frontal cortex at 11+/-2 MBq, iv after 80 mins; assay type: ADME, organism-based; settings: in vivo; method in brief: as §1
[21] = system: Spleen; test: Biodistribution in 15 mg/kg unlabeled 6,7-dimethoxy-2-(3-(5-methoxy-3,4-dihydronaphthalen-1(2H)-ylidene)propyl)-1,2,3,4-tetrahydroisoquinoline pretreated Wistar rat spleen at 13+/-2 MBq, iv after 80 mins; assay type: ADME, organism-based; parameters: dose 15 mg/kg, route intravenous; settings: in vivo; method in brief: as §2
[22] = Biodistribution in 15 mg/kg unlabeled 6,7-dimethoxy-2-(3-(5-methoxy-3,4-dihydronaphthalen-1(2H)-ylidene)propyl)-1,2,3,4-tetrahydroisoquinoline pretreated Wistar rat entorhinal cortex at 13+/-2 MBq, iv after 80 mins; assay type: ADME, organism-based; parameters: dose 15 mg/kg, route intravenous; settings: in vivo; method in brief: as §2

COc1cc2c(cc1OC)CN(CC/C=C1\CCCc3c(O[11CH3])cccc31)CC2
SUV [1]: 0.52 | SUV [2]: 3.06 | SUV [3]: 0.35 | SUV [4]: 0.31 | SUV [5]: 0.43 | SUV [6]: 0.68 | SUV [7]: 1.53 | SUV [8]: 0.64 | SUV [9]: 0.49 | SUV [10]: 0.4 | SUV [11]: 0.65 | SUV [12]: 0.56 | SUV [13]: 4.02 | SUV [14]: 0.37 | SUV [15]: 0.36 | SUV [16]: 0.81 | SUV [17]: 0.79 | SUV [18]: 0.5 | SUV [19]: 0.68 | SUV [20]: 0.65 | SUV [21]: 1.72 | SUV [22]: 0.49
